Active and inactive are the calls of the source. No cut-off for these calls is given here.
How the values were obtained:
[1] = system: SH-SY5Y; assay: cells; format: functional, cell-based; settings: Homo sapiens, 48 h
[2] = system: HeLa; assay: cells; format: functional, cell-based; settings: Homo sapiens, 48 h
[3] = system: HeLa; assay: cells; format: functional, cell-based; settings: Homo sapiens, 72 h
[4] = system: HepG2; assay: cells; format: functional, cell-based; settings: Homo sapiens, HepG2, 72 h
[5] = system: HeLa; assay: cells; format: functional, cell-based; settings: Homo sapiens, 24 h
[6] = system: HepG2; assay: cells; format: functional, cell-based; settings: Homo sapiens, HepG2, 48 h
[7] = target: T1, Matrix metalloproteinase-9 (Homo sapiens, UniProt P14780); assay: Inhibition of MMP9
T1 sequence (P14780 whole entry): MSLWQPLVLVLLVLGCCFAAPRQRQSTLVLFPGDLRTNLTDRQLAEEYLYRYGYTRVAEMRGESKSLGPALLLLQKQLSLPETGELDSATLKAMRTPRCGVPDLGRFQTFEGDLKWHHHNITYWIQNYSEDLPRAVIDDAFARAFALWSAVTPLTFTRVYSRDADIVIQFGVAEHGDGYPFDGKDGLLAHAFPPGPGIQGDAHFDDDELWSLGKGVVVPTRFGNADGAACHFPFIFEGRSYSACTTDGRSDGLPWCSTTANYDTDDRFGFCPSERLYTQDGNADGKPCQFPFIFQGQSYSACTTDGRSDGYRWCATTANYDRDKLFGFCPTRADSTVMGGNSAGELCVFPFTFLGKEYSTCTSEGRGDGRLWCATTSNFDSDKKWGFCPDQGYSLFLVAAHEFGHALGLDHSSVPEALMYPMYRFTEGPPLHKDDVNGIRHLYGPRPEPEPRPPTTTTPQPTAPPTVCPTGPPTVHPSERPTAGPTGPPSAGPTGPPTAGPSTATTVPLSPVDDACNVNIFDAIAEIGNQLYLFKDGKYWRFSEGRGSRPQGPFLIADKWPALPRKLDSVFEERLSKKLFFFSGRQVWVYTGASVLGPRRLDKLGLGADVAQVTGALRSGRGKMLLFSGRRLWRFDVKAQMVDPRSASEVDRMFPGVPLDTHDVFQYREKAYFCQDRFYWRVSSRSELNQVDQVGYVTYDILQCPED

[8] = target: T2, Stromelysin-1 (Homo sapiens, UniProt P08254); assay: Inhibition of MMP3
Target sequence in this assay (P08254 whole entry): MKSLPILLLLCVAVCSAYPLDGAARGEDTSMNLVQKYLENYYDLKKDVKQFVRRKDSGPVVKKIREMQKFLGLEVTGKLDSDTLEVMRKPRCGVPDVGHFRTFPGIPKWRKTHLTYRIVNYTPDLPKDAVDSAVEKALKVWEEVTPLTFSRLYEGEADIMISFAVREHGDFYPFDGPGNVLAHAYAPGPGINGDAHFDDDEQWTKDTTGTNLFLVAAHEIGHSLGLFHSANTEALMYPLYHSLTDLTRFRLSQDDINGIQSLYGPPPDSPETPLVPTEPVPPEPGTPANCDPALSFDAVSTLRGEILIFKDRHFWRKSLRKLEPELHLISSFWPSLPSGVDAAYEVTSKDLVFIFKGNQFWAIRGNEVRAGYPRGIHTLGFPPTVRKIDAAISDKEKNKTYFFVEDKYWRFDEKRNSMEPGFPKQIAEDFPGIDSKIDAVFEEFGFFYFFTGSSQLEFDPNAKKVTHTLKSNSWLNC

[9] = target: T3, Interstitial collagenase (Homo sapiens, UniProt P03956); assay: Inhibition of MMP1
T3 sequence (P03956 whole entry): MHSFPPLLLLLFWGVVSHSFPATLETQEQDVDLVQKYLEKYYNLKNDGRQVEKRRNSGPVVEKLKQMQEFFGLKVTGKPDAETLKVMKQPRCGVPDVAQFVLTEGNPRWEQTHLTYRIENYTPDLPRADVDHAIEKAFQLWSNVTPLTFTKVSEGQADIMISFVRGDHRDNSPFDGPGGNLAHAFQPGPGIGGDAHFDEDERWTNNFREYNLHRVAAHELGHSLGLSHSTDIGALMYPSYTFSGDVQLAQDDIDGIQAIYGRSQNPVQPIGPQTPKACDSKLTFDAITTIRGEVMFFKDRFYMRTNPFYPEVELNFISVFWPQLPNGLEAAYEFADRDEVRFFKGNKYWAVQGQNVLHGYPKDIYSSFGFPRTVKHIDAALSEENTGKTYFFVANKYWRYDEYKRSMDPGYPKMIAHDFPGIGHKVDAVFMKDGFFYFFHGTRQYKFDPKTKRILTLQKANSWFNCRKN

[10] = target: T4, Histone deacetylase 11 (Homo sapiens, UniProt Q96DB2); assay: Inhibition of human recombinant HDAC11 using fluorophore-conjugated substrate Boc-L-Lys(Ac)-AMC after 60 mins
T4 sequence (Q96DB2 whole entry): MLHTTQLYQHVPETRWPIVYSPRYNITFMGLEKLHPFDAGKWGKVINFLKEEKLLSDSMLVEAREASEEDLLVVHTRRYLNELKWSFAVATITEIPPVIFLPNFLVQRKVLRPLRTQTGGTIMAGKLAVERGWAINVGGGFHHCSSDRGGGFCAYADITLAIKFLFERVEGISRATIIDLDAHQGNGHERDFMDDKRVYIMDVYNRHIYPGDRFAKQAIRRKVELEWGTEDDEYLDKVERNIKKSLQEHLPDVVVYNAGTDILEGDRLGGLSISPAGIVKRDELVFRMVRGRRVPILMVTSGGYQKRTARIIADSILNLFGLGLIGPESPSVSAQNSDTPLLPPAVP

[11] = target: T5, Polyamine deacetylase HDAC10 (Homo sapiens, UniProt Q969S8); assay: Inhibition of human recombinant HDAC10 using fluorophore-conjugated substrate Boc-L-Lys(Ac)-AMC after 60 mins
T5 sequence (Q969S8 whole entry): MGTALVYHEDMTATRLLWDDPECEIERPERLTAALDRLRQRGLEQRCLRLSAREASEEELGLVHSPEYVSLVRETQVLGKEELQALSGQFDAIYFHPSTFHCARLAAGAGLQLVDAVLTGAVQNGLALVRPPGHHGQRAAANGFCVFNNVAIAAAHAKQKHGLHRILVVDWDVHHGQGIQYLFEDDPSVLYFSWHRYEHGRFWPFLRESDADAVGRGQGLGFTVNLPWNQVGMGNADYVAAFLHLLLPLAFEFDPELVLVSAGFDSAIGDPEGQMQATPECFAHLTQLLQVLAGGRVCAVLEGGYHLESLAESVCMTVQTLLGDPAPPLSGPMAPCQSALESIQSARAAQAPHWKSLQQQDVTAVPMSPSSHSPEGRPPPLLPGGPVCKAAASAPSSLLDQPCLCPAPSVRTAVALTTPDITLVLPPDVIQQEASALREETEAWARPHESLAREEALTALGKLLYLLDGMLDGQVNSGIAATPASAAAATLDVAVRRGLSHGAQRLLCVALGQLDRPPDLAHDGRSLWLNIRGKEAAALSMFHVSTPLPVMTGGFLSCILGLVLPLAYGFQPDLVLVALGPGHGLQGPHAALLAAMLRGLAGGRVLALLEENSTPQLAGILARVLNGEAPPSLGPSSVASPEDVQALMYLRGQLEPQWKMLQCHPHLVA

[12] = target: Histone deacetylase 9 (Homo sapiens, UniProt Q9UKV0); assay: Inhibition of human recombinant HDAC9 using fluorophore-conjugated substrate Boc-L-Lys(Ac)-AMC after 60 mins
Histone deacetylase 9, sequence (Q9UKV0 whole entry): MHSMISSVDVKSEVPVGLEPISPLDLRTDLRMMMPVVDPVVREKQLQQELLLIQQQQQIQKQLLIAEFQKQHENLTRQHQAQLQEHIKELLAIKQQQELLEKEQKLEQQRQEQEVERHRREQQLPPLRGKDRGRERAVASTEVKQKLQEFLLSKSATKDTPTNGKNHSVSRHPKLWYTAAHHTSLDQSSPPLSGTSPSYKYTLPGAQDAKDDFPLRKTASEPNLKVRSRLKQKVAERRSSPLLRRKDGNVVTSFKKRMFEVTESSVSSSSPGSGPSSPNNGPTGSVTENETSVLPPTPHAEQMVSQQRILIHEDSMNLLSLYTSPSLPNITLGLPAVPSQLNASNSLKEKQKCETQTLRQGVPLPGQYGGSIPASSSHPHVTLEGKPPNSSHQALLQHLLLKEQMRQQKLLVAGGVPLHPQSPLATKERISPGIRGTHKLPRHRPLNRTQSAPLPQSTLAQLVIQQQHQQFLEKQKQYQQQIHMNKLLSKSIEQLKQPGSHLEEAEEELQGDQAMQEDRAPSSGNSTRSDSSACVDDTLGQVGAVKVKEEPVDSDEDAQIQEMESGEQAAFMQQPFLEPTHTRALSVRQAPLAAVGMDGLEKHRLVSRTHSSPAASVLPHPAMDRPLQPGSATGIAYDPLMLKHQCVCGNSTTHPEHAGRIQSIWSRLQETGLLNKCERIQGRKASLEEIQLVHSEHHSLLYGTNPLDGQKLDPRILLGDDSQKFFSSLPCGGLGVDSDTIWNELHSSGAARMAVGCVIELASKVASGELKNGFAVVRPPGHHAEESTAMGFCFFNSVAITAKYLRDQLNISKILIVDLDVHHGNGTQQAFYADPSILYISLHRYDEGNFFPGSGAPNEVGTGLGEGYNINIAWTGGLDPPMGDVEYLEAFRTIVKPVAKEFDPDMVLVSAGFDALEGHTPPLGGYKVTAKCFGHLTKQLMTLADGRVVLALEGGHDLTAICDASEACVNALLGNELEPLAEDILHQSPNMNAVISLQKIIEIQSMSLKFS

[13] = target: Histone deacetylase 5 (Homo sapiens, UniProt Q9UQL6); assay: Inhibition of human recombinant HDAC5 using fluorophore-conjugated substrate Boc-L-Lys(Ac)-AMC after 60 mins
Histone deacetylase 5, sequence (Q9UQL6 whole entry): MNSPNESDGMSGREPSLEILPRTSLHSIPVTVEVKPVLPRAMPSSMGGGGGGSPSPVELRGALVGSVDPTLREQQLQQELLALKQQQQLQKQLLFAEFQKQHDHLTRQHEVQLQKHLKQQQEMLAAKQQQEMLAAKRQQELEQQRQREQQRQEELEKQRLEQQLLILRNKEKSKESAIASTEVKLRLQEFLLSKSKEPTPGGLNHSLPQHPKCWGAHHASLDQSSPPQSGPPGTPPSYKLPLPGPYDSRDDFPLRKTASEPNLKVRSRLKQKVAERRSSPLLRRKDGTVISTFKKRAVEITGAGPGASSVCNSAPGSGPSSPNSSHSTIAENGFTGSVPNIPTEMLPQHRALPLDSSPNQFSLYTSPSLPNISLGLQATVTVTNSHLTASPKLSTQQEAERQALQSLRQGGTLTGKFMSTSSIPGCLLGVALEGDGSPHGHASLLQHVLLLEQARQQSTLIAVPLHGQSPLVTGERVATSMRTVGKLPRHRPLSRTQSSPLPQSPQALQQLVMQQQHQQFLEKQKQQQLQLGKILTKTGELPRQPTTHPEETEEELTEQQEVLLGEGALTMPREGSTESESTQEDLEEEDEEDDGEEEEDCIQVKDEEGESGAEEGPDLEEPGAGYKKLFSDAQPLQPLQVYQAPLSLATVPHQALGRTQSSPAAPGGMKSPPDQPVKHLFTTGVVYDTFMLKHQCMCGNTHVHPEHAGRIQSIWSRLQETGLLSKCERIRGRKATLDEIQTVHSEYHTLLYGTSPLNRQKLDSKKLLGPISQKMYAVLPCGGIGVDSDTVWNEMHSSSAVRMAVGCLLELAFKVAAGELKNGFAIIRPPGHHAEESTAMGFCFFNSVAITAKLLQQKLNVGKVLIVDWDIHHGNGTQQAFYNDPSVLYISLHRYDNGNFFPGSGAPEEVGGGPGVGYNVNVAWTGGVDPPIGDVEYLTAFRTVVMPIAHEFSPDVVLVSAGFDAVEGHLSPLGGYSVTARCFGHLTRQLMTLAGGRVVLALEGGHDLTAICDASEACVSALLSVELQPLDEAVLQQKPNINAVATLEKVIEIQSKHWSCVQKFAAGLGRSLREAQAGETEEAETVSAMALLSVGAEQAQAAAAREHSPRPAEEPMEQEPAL

[14] = target: Histone deacetylase 2 (Homo sapiens, UniProt Q92769)
Histone deacetylase 2, sequence (Q92769 whole entry): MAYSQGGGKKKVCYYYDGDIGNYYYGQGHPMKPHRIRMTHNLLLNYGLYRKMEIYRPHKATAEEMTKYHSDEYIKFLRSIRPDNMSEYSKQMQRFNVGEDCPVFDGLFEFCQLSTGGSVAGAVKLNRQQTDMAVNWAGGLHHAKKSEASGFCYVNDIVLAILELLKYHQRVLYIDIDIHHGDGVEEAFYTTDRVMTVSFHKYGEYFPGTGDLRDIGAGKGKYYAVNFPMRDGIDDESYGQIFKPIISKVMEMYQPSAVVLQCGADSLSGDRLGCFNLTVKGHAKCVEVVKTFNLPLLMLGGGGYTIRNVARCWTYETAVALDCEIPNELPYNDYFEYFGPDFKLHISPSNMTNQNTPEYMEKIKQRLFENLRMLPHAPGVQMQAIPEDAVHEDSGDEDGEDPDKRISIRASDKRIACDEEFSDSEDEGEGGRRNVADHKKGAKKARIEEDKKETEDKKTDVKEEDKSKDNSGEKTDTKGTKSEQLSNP

[15] = target: Histone deacetylase 3/Nuclear receptor corepressor 2 (HDAC3/NCoR2) (Homo sapiens, UniProt O15379); assay: Inhibition of human recombinant HDAC3/NCoR2 using fluorophore-conjugated substrate Boc-L-Lys(Ac)-AMC; format: protein-complex assay
[16] = target: Histone deacetylase (Homo sapiens) (UniProt Q13547+O15379+Q9UBN7+Q92769+Q9UQL6+Q8WUI4+Q9BY41+Q96DB2+P56524+Q9UKV0+Q969S8); assay: Inhibition of HDAC in retinoic acid-differentiated human SH-SY5Y cells assessed as increase in histone H4 acetylation at 1 uM after 24 hrs by Western blot analysis in presence of 100 uM LY294002; format: cell-based
[17] = system: HepG2; assay: Induction of apoptosis in human HepG2 cells assessed as hyperacetylation of p53 at 1 to 10 uM by Western blot analysis; format: functional, cell-based
In short: (§1)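 HepG2 cells are seeded at 2.7×10^5 cells/well in D7 medium (DMEM, 7% FBS), refed after 24 h, and after 1 h at 37 °C treated with DMSO or 1, 5 or 10 µM inhibitor. Lysis is in ice-cold 1% CHAPSO buffer (50 mM Hepes pH 7.4), 45 min at 4 °C. Immunoblots are probed for cleaved caspase 3 Asp175, acetyl-Lys373 p53, total p53 and GAPDH, detected by chemiluminescence, with band densitometry.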

[18] = system: HepG2; assay: Induction of apoptosis in human HepG2 cells assessed as cleavage of caspase 3 at 1 to 10 uM after 14 hrs by Western blot analysis; format: functional, cell-based
In short: as §1

[19] = target: T1, Matrix metalloproteinase-9; assay: Inhibition of MMP9 assessed as activity remaining at […]
[20] = target: T2, Stromelysin-1; assay: Inhibition of MMP3 assessed as activity remaining at […]
Target sequence in this assay (P08254 100-477 limits assumed): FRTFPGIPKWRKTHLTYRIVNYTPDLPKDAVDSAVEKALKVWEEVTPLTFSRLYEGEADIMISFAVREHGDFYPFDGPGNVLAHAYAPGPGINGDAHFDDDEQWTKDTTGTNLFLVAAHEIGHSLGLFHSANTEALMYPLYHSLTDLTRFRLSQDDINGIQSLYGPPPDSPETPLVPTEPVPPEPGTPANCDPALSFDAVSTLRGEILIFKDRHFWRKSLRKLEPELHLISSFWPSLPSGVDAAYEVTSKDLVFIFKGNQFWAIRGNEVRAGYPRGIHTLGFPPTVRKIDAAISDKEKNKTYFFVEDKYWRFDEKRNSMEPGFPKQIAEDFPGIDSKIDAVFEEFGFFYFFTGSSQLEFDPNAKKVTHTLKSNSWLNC

Structure (SMILES): [N-]=[N+]=NCc1cc(N=[N+]=[N-])cc(C(=O)Nc2ccc(-c3cc(C(=O)NCCCCCCC(=O)NO)no3)cc2)c1
- EC50 [1]: 32.2 µM
- EC50 [2]: 10.7 µM
- EC50 [3]: 4.7 µM
- EC50 [4]: 4.9 µM
- EC50 [5]: 26.5 µM
- EC50 [6]: 11.5 µM
- IC50 [7]: 22.9 µM
- IC50 [8]: 12.1 µM
- IC50 [9]: 108 µM
- IC50 [10]: 116 nM
- IC50 [11]: 776 nM
- IC50 [12]: 37.8 nM
- IC50 [13]: 932 nM
- IC50 [14]: 780 nM
- IC50 [15]: 45 nM
- inhibition [16]: Active
- Activity [17]: inactive
- Activity [18]: Active

Structure (SMILES): [N-]=[N+]=NCc1cc(Cn2cc(NC(=O)CCCCCCC(=O)NO)cn2)cc(N=[N+]=[N-])c1
- EC50 [1]: 35.9 µM
- EC50 [2]: 23.7 µM
- EC50 [3]: 15 µM
- EC50 [4]: 13.4 µM
- EC50 [5]: 30.6 µM
- EC50 [6]: 24.3 µM
- Activity [19]: > 70%
- Activity [20]: > 70%
- IC50 [10]: 476 nM
- IC50 [11]: 140 nM
- IC50 [12]: 704 nM
- IC50 [13]: 892 nM
- IC50 [14]: 1000 nM
- IC50 [15]: 128 nM
- inhibition [16]: Active
